Source: PubChem (several laboratories)
Pf gametocyte: P. falciparum stage V gametocyte viability inhibition; 150,000 compounds, 0.065% hits; inhibition, % at 10.9 µM; P. falciparum stage V gametocytes, ATP luminescence, 24 h;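 active = inhibition above the mean plus 3 SD of compounds within the control limits, set per campaign, cut at about 38% in these data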;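 note: 0% = DMSO wells and 100% = medium only without gametocytes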
ROMK primary: modulators of human ROMK potassium channel. P48048. Tet-inducible ROMK, thallium flux fluorescence; actives lie on both sides. B-score at 10 µM. 130,000 compounds, 2% hits. AID 1918;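 active = signal ratio slope over the read window, or its plate-corrected B-score, at least 3 SD from the plate mean, either direction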;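 note: B-score of the F/F0 ratio slope over 7 to 12 s after thallium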
Target sequence (P48048 whole entry, looked up): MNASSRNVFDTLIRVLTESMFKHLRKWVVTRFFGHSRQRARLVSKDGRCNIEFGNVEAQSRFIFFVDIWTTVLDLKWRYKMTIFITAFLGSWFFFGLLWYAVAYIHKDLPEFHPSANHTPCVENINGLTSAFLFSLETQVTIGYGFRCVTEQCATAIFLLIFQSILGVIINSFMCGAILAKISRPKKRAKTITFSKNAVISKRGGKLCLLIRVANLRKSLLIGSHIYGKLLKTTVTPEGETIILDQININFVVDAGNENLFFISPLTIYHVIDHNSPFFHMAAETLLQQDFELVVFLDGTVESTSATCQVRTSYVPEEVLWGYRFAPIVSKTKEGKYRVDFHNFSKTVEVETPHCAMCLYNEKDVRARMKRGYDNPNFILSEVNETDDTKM
Calb biofilm kill: mixtures killing C. albicans biofilm; C. albicans biofilm persisters + clotrimazole, fluorescence viability; primary screen in compound mixtures of four per well; 120,000 compounds, 0.02% hits; AID 1242; inhibition, % at 7.6 µM;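 active = inhibition above 30.3% in the primary screen of four-compound pools, then above 30% when the compound was retested; inconclusive = passed the primary limit but could not be retested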;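 note: compounds exposed to preformed 24 h biofilms for 48 h; 0% = untreated biofilm control and 100% = clotrimazole plus chlorhexidine kill blank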
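Test system: C. albicans CAF4-2 wild-type biofilms; buffer or medium: RPMI/MOPS medium, pH 7.0; schedule: 24 h biofilm formation, then 48 h compound exposure, 37 °C; detection: Alamar Blue fluorescence; measure: percent inhibition of biofilm viability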
ROMK hit retest: retested hit modulating human ROMK potassium channel | shares compounds with ROMK primary | ROMK thallium flux, fluorescence ratio; hits give low values | normalized thallium flux (F/F0 slope) at 10 µM | 3,000 compounds, 54% hits | AID 1917;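 active = Flux at 10 µM at least 3 SD below or above vehicle control mean in one or both replicates; inconclusive = no clear call, values can overlap the other calls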
Active calls of the source: *; ? = inconclusive; . = no result given. The full list was thinned out, with hits kept by preference.

SMILES	Pf gametocyte	ROMK primary	Calb biofilm kill	ROMK hit retest
O=C(O)c1cn(Cc2ccccc2)c2ccc(Cl)cc2c1=O	22	.	.	.
COC(=O)C(=Cc1ccccc1[N+](=O)[O-])C(=O)OC	.	-2.6*	16	0.051*
COc1ccc(CNC(=O)C2CCCN2C)cc1OC (centres undefined)	4	.	14	.
Cn1cnc([N+](=O)[O-])c1NC(C)(C)C	17	0.52	.	.
Cc1nnc2nc(-c3ccccc3)nc(-c3ccccc3)n12	.	.	32	.
NC(=O)c1c(NC(=O)CSc2nnc(Cc3ccccc3)n2Cc2ccco2)sc2c1CCC2	.	-3.7*	.	0.053*
CC(=O)Nc1ccc(NC(=O)CSc2nnc3ccc(-c4ccc(F)cc4)nn23)cc1	1	0.49	14	.
CCCCOc1ccc(CN2CCSCC2)cc1	2	.	.	.
CC1=CC(C)(C)N(C(=O)CCl)c2cc(C)ccc21	-10	0.021	6	.
CCOC(=O)C1CCN(C(=O)CSc2ccc(Br)cc2)CC1	5	-0.49	19	.
O=c1c2ccccc2c(C=NCc2ccccn2)c(O)n1-c1ccccc1	3	.	17	0.088
CCOC(=O)Nc1nc(-c2ccccc2)c(C(=O)c2ccc(Cl)cc2)s1	.	3.2*	.	0.083
Cc1ccc(NC(=O)CN(C)C2CCCCC2)cc1Cl	3	.	.	.
C=CCn1c(COc2cccc(C)c2C)nnc1SCC(=O)N1CCN(c2ccccc2)CC1	14	.	2	0.054*
COCCCNc1ccc([N+](=O)[O-])cc1C(=O)Nc1cccc(C)n1	17	-4.1*	-1	0.045*
CCCS(=O)(=O)c1ccc(COC(=O)Cc2ccc([N+](=O)[O-])cc2)cc1	-17	.	.	.
COc1cc2c(cc1OC)CN(C1CCCN(Cc3cc(Cl)ccc3O)C1)CC2 (centres undefined)	2	.	.	.
CC1CCC(C(C)C)C(OC(=O)C[n+]2cc(-c3ccc(Cl)cc3)n3c2CCCCC3)C1 (centres undefined)	-6	-9.8*	16	0.049*
N#Cc1cccc(NCC(=O)Nc2ccc3c(c2)OCCO3)c1	-14	-0.58	14	.
CC1CCN(C(=O)c2ccc(NS(=O)(=O)c3cccc4cccnc34)cc2)CC1	-3	0.039	12	.
O=C(COC(=O)c1ccc(OC(F)F)cc1)NCCCN1CCCC1=O	-15	.	19	.
O=C(COC(=O)/C=C/c1ccc([N+](=O)[O-])cc1)NCc1ccc2c(c1)OCO2	14	.	7	0.079
CCOc1ccc(-n2c(COc3ccc(C)cc3)nnc2SCC(N)=O)cc1	.	1.1	.	.
CCOc1ccc2c(c1)C(c1ccccc1)=NNC(c1ccccc1)=N2	.	.	25	.
CC(C)(C)CC(C)(C)NCC(O)COc1c(F)cc(Br)cc1F (centres undefined)	7	-3.2*	.	0.054*
SMILES	Pf gametocyte	ROMK primary	Calb biofilm kill	ROMK hit retest
COc1cc2cccc(OC)c(=O)c2c(O)c1OC	-28	0.28	6	.
C[C@@]12C(=O)N(c3cccc(F)c3)C(=O)N1[C@@H]1c3ccccc3OC[C@@H]1[C@H]2c1ccccc1	3	.	.	.
Cc1c(NC(=S)NC(=O)c2ccc(-c3ccc(Cl)cc3)o2)cccc1C(=O)O	0	3.5*	26	0.089
CC(C)c1ccc(OCC(=O)N(c2ccccn2)C2CCCCC2)cc1	-11	-2.6*	8	0.055*
O=C(/C=C/c1ccc(F)cc1)N1CCN(S(=O)(=O)/C=C/c2ccccc2)CC1	29	3*	17	0.078
Cc1ccc(S(=O)(=O)N2CCN(C(=O)c3ccccc3)CC2)c(C)c1NS(C)(=O)=O	3	0.33	13	.
Cc1ccccc1N(CC(=O)N1CCCCCC1)S(C)(=O)=O	9	.	.	.
CCCCOc1ccc2c(c1)/C(=C(\C(Cl)=C(Cl)Cl)[N+](=O)[O-])N2	-9	-5.6*	0	0.054*
Cc1cccc(-n2nnnc2SCC(=O)Nc2cccc(S(N)(=O)=O)c2)c1	-14	.	16	.
CN(C)c1ccc(/C=N/NC(=O)c2ccccc2Cl)cc1	2	1.9	20	0.088
NS(=O)(=O)c1cccc(NC(=O)Nc2ccccc2)c1	10	1.1	13	.
COc1ccc2c(c1)Cc1sc(NC(=O)c3ccccc3)nc1-2	.	0.095	.	.
O=C(O)c1cccc(CN2C(=O)S/C(=C/c3cccc([N+](=O)[O-])c3)C2=O)c1	-11	-12*	14	0.03*
Cc1ccccc1NC(=S)N(CCCN1CCC(C)CC1)Cc1ccco1	.	-2.5*	13	0.066*
Cc1occc1C(=O)NNC(=O)C1CCCCC1	6	-0.042	12	.
Cc1ccc(N2C(=S)NC3c4ccccc4OC2(C)C3C(=O)N(C)C)cc1 (centres undefined)	25	1.1	5	.
CC(=O)Nc1ccc(OCCC[n+]2ccccc2)cc1	7	.	14	.
Cc1cccc(NC(=O)c2cc([N+](=O)[O-])ccc2NCC2CCCO2)n1 (centres undefined)	6	-2.2	2	.
CC(C)OC(=O)NC(Nc1ccccc1C(=O)O)(C(F)(F)F)C(F)(F)F	-3	.	27	0.076
O=C(O)c1ccc(/C=N/N2CCN(Cc3ccccc3)CC2)cc1	.	-0.31	-7	.
COc1ccc(OC)c(S(=O)(=O)Nc2ccc3c(c2)C(=O)OC3)c1	8	0.0084	23	.
N=c1c2c(-c3ccccc3)c(-c3ccccc3)oc2ncn1CCCN1CCOCC1	.	-3.8*	.	0.082
Cc1cc(C)nc(SCc2nnc(SCC(=O)Nc3ccc(Cl)c(C(F)(F)F)c3)o2)n1	.	-3.9*	.	0.064*
Cc1c(CN2CCC(CO)(Cc3ccccc3)CC2)c2ccccc2n1C	-14	-2.4*	29	0.06*
Oc1ccc(Cl)cc1CNCc1ccc(C(F)(F)F)cc1	-75	.	.	.
SMILES	Pf gametocyte	ROMK primary	Calb biofilm kill	ROMK hit retest
Cc1ccc2c(c1)C(=O)CC(O)(C(F)F)O2 (centres undefined)	12	.	30	0.093
CC(=O)N(Cc1cc2ccccc2[nH]c1=O)c1ccc(C)cc1	-10	.	.	.
COc1ccccc1NC(=S)NC(NC(=O)CC(C)C)C(Cl)(Cl)Cl (centres undefined)	-8	-0.93	19	.
Cc1[nH]c2ccccc2c1/C=N/NC(=O)c1cc(C(C)C)[nH]n1	15	0.38	7	.
Cc1cccc(Cn2c(C)nc3c(N)c(C)c(C)cc32)c1	-5	-0.59	1	.
O=[N+]([O-])c1cc(S(=O)(=O)N2CCCCCC2)ccc1Cl	-10	-3.9*	12	0.064*
CCc1ccc(N2CCN(S(=O)(=O)CC34CCC(CC3=O)C4(C)C)CC2)cc1 (centres undefined)	-9	.	.	.
O=C(O)c1cccc(-c2noc(-c3cccc(Cl)c3)n2)c1	-5	.	.	.
Cc1cc(C)c2[nH]c(=O)c(CN(Cc3ccc4c(c3)OCO4)Cc3nnnn3C3CCCC3)cc2c1	-6	-3.2*	.	?
C=CC[C@H](CC(=O)NCCO)C(=O)N[C@H](COC(=O)[C@@H](CC=C)Cc1ccc(F)cc1)c1ccccc1	-28	.	.	.
Cc1cc(C)n(-c2ccc(Cl)c(C(=O)Nc3cc(C(F)(F)F)ccc3Cl)n2)n1	.	.	16	.
CC(O)c1cccc(NC(=O)CC(c2ccccc2)c2ccccc2)c1 (centres undefined)	18	.	.	.
CN(C)C(=S)c1ccccc1	-3	.	19	0.074
Cc1ccccc1-c1noc(CCC(=O)NCc2ccco2)n1	6	.	21	.
O=C(c1cccc(F)c1)N1CCN(C(=O)c2cc(-c3ccc(Cl)cc3Cl)on2)CC1	.	-4.2*	.	?
